Compound activity: PubChem BioAssay, Broad Institute
The list is not random: actives were taken first. Their share in the collection is about 3.6%.
T cruzi repl = blocks replication of Trypanosoma cruzi. T. cruzi beta-gal in NIH3T3, luminescence, 90 h. inhibition, % (no concentration beside the values). hit rate 1.4% among 300,000. AID 1885;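 active = mean inhibition across valid replicates above about 55%, limit read from the data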;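 also: signal also drops with host cell toxicity which is not excluded here; 0% = plate median of DMSO wells and 100% = zero luminescence signal; higher percent means less beta-gal luminescence so fewer parasites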
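Assay system: NIH/3T3 fibroblasts plus reporter T. cruzi. Amount: NIH/3T3 cells, 5,000 per well. Buffer or medium: DMEM, 2% fetal bovine serum. Doses: compound pinned at 50 nL/well, DMSO. Schedule: ≥90 h infection period, 3 h prior cell attachment. Signal: luminescent β-galactosidase signal after 60 min lysis. Read-out: parasite load inhibition, %.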
SKKanGAS inh = blocks kanamycin growth of S. pyogenes SKKanGAS strain; BacTiter-Glo, 6 h; inhibition, % at 7.5 µM; hit rate 1.3% among 300,000;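 active = mean replicate score, as percent of positive control median, at least 50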;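 also: strain carries kanamycin resistance gene driven by streptokinase promoter and grows in 40 µg/ml kanamycin; loss of luminescence reflects streptokinase promoter inhibition or plain growth inhibition; 0% = median of DMSO wells and 100% = positive control at its reference dose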
PfHsp90 set2 = reduces growth (ATP signal) of yeast expressing P. falciparum Hsp90; AID 504621; hit rate 0.32% among 310,000; S. cerevisiae expressing PfHsp90, BacTiter-Glo ATP, 48 h; yeast lacking PDR1 and PDR3 efflux regulators; inhibition, % at 9.4 µM;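 active = every replicate shows inhibition above about 80%, whatever the replicate mean, limit read from the data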;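 also: 0% = DMSO neutral controls and 100% = 20 µM radicicol positive controls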
HIF activator = HIF pathway transcriptional activation | activation, % at 7.5 µM (by protocol) | AID 1910 | hit rate 0.32% among 300,000 | U2OS HRE-luciferase reporter, luminescence; normalized: DMSO 0%, desferrioxamine 100%;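 active = mean activation of at least 10% of the iron chelator positive control signal, with at least half of replicates also reaching 10%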
CSC inhib = blocks cancer stem cells; cancer stem cell-like cells viability, luminescence; inhibition, % at 7.5 µM; hit rate 1.1% among 300,000; in the data active = inhibition above about 75%; tested in HMLE shEcad cells
Beta apoptosis = blocks beta cell apoptosis; hit rate 0.8% among 300,000; protection from apoptosis, % (no concentration beside the values); AID 435005; INS-1E cytokine-induced death, ATP luminescence, 48 h; percent of positive-control rescue, neutral wells zero;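 active = Every replicate reaches about 75%, or at least half do and their mean reaches it too, limit read from the data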;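 also: 0% = cytokine-treated negative control wells and 100% = positive control rescue; higher means more ATP so stronger rescue from cytokine killing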
Starred values were filed as active, the others as inactive.

CCN1CCN(c2ccc(S(=O)(=O)N3CCOCC3)cc2NC(=O)CCC(C)C)CC1 was read as T cruzi repl 56*, SKKanGAS inh -13, PfHsp90 set2 -14, HIF activator 0, CSC inhib -12 and Beta apoptosis -9.
For Cc1nn(-c2ccccc2)c(Cl)c1/C=N/Nc1ccc(S(=O)(=O)Nc2ccccc2C(=O)O)cc1[N+](=O)[O-] the results were T cruzi repl -15, SKKanGAS inh 119*, PfHsp90 set2 -17, HIF activator 0, CSC inhib 96* and Beta apoptosis -1.
N#C/C(=C/c1ccc(N2CCCCCC2)o1)c1cccc(F)c1 was read as T cruzi repl 66*, SKKanGAS inh -4, PfHsp90 set2 -35, HIF activator -1 and Beta apoptosis 10.
Screening Cc1cc(-c2ccccc2)nc(N/N=C/c2ccc(O)cc2)n1 returned PfHsp90 set2 -20.
Screening Cc1ccc2nc(NC(=O)c3ccc(NS(=O)(=O)c4cccs4)cc3)sc2c1 returned T cruzi repl 4, SKKanGAS inh 62*, PfHsp90 set2 -15, HIF activator 2, CSC inhib 104* and Beta apoptosis -5.
Screening O=C(COC(=O)c1cc(Cl)ccc1O)c1ccc2c(c1)OCO2 returned T cruzi repl -5, SKKanGAS inh 2, HIF activator 2, CSC inhib -14 and Beta apoptosis -1.
CN1CCN(S(=O)(=O)c2cccc(C(=O)Nc3cc(C(F)(F)F)ccc3N3CCCCC3)c2)CC1 was read as T cruzi repl 45, SKKanGAS inh -9, PfHsp90 set2 -32, HIF activator 0, CSC inhib 87* and Beta apoptosis 18.
Screening CCC(CC)c1nn2c(N)c(/C=C3\C(C)=Nc4ccccc43)c(=O)nc2s1 returned T cruzi repl -13, SKKanGAS inh 62*, HIF activator 0, CSC inhib 13 and Beta apoptosis -2.
`Cc1cc(C)c2c(=O)n(CC(=O)N3CCC(N4CCCCC4)CC3)sc2n1` gave T cruzi repl -9, SKKanGAS inh 1, PfHsp90 set2 5, HIF activator 0, CSC inhib -7 and Beta apoptosis -2.
`CC1(C)S[C@@H]2[C@H](NC(=O)C(C(=O)O)c3ccccc3)C(=O)N2[C@H]1C(=O)O` (stereo partly drawn) gave PfHsp90 set2 14.
COc1cc(-c2nc3ccc4ccccc4c3c3c2CCC3)ccc1O was read as T cruzi repl 27, SKKanGAS inh 29, PfHsp90 set2 -3, HIF activator 0, CSC inhib 78* and Beta apoptosis 2.
Screening CC(C)Cn1c(N)c(C(=O)CSc2nc3ccccc3c(=O)n2CCCN2CCOCC2)c(=O)n(C)c1=O returned T cruzi repl 55*, SKKanGAS inh 9, HIF activator 0, CSC inhib -7 and Beta apoptosis -2.
`CCC(C)N(C(=O)Cn1nnc(-c2ccc(F)cc2)n1)C1CCS(=O)(=O)C1` (stereo not drawn) gave T cruzi repl 0, SKKanGAS inh -1, PfHsp90 set2 1, HIF activator 0, CSC inhib -9 and Beta apoptosis 0.
Screening COC(=O)[C@]1(C)N[C@H](CN(C)S(=O)(=O)c2ccc(F)cc2)[C@@H]2C(=O)N(C)C(=O)[C@@H]21 returned PfHsp90 set2 -12 and Beta apoptosis 6.
Screening O=C(Nc1nnc(SCCC2OCCO2)s1)C1CC(=O)N(c2ccc(F)cc2)C1 (stereo not drawn) returned T cruzi repl 0, SKKanGAS inh 54*, PfHsp90 set2 -4, HIF activator 0, CSC inhib -19 and Beta apoptosis 2.
`CC(=O)C1=C(C)NC(SCC(=O)c2ccc(Cl)c(Cl)c2)=C(C#N)C1c1ccco1` (stereo not drawn) gave T cruzi repl 34, SKKanGAS inh 56*, PfHsp90 set2 -6, HIF activator 0, CSC inhib 157* and Beta apoptosis 100*.
For c1ccc(CN2CCN(Cc3c[nH]c4ccccc34)CC2)cc1 the results were T cruzi repl 60*, SKKanGAS inh -3, PfHsp90 set2 18, HIF activator -1, CSC inhib -19 and Beta apoptosis 87*.
S=C1NC(C23CC4CC(CC(C4)C2)C3)=CC(c2ccc3c(c2)OCO3)N1 (stereo not drawn) was read as T cruzi repl 70*, SKKanGAS inh 58*, HIF activator 0, CSC inhib -6 and Beta apoptosis 0.
For Cc1ccc(C)c(-c2csc(NC(=O)C3=COCCO3)n2)c1 the results were T cruzi repl 53, SKKanGAS inh 6, HIF activator 1 and Beta apoptosis 77*.
For CCCSc1ccc([C@H]2N[C@@](CC(C)C)(C(=O)OC)[C@H]3C(=O)N(CC)C(=O)[C@@H]23)cc1 the results were PfHsp90 set2 -13 and Beta apoptosis -1.
Screening O=C(CSc1cccc2cccnc12)N1CCCC1 returned T cruzi repl 61*, SKKanGAS inh -2, PfHsp90 set2 -25, HIF activator 0, CSC inhib 18 and Beta apoptosis 54.
For O=c1cc(CN2CCN(S(=O)(=O)c3cccc(Cl)c3)CC2)c2ccc(O)cc2o1 the results were PfHsp90 set2 23, CSC inhib 37 and Beta apoptosis 6.
COc1ccc(NC(=S)NC(=O)/C=C/c2cccs2)cc1 was read as T cruzi repl 3, SKKanGAS inh -3, PfHsp90 set2 15, HIF activator 0, CSC inhib -9 and Beta apoptosis -1.
O=C(c1cc(-c2ccccc2)nc2ccccc12)N1N=C(C(F)F)CC1(O)C(F)F (stereo not drawn) was read as T cruzi repl 20, SKKanGAS inh 1, PfHsp90 set2 6, HIF activator 0, CSC inhib 0 and Beta apoptosis 5.
For COC(=O)CCS(=O)(=O)c1nc(-c2ccccc2)cc(C(F)(F)F)n1 the results were T cruzi repl -38, SKKanGAS inh 7, PfHsp90 set2 10, HIF activator 3 and Beta apoptosis 28.
`CN(C)c1ccc(C2CNC(c3ccc(Cl)c([N+](=O)[O-])c3)c3[nH]c4ccccc4c32)cc1` (stereo not drawn) gave T cruzi repl 57*, SKKanGAS inh 15, PfHsp90 set2 8, HIF activator 0 and Beta apoptosis 7.
Screening S=C(NC1CCCCC1)N1CCn2cccc2C1c1ccncc1 (stereo not drawn) returned T cruzi repl -9, SKKanGAS inh -3, HIF activator 0, CSC inhib -7 and Beta apoptosis -2.
`CCCCN(C(=O)c1c(C)[nH]c(C(=O)OCC)c1C)c1ccccc1` gave T cruzi repl 5, SKKanGAS inh 4, PfHsp90 set2 -4, HIF activator 10* and Beta apoptosis 2.
`COc1cc(SC)ccc1C(=O)Nc1nc2ccccc2[nH]1` gave T cruzi repl -3, SKKanGAS inh 107*, PfHsp90 set2 96*, HIF activator -2, CSC inhib -5 and Beta apoptosis 106*.
